# Laboratory results as given in ChEMBL document CHEMBL1155308, “Metallo-beta-lactamase inhibitory activity of phthalic acid derivatives” (Bioorg Med Chem Lett, 2009).
# Test: Inhibition of carbapenems-resistant Pseudomonas aeruginosa MSC15369 metallo-beta-lactamase IMP-1 expressed in Escherichia coli after 20 mins by spectrophotometry
# Procedure, shortened: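 IMP-1 purified from cell extracts by Ni-NTA; 1.0 nM enzyme in 50 mM HEPES pH 7.5 with 100 µM ZnSO4 and 20 µg/ml BSA, preincubated with inhibitor 20 min at room temperature; nitrocefin substrate, initial velocity read at 490 nm; IC50 determined.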
row,SMILES,IC50 [µM]
1,O=C(O)c1cccc(-c2cccc(O)c2)c1C(=O)O,1.75
2,O=C(O)c1cccc(-c2ccc(O)cc2)c1C(=O)O,1.55
3,O=C(O)c1cccc(CCCO)c1C(=O)O,13.2
4,CC(C)(C)c1ccc(C(=O)O)c(C(=O)O)c1,> 300
5,Cc1cccc(C(=O)O)c1C(=O)O,160
6,O=C(O)c1cccc(-c2ccccc2)c1C(=O)O,0.968
7,O=C(O)c1cccc(-c2ccccc2O)c1C(=O)O,2.44
8,O=C(O)c1cccc(-c2cccc(C(=O)O)c2C(=O)O)c1,17.9
9,CCCCc1ccc(C(=O)O)c(C(=O)O)c1C,16
10,CCCCc1ccc(C(=O)O)c(C(=O)O)c1,243
11,Cc1ccc(C(=O)O)c(C(=O)O)c1,> 300
12,O=C(O)c1ccc(-c2ccccc2)cc1C(=O)O,> 300
13,O=C(O)c1ccc(-c2cccc(C(=O)O)c2C(=O)O)cc1,2.25
14,O=C(O)c1ccccc1-c1cccc(C(=O)O)c1C(=O)O,207
15,O=C(O)c1ccccc1C(=O)O [PHTHALIC ACID],> 100
